These results are taken from ChEMBL document CHEMBL5584364, “Reaping the Chemical Diversity of Morinagamyces vermicularis Using Feature-Based Molecular Networking” (J Nat Prod, 2024).

By MIC is commonly meant the lowest concentration found to suppress growth. One may read the IC50 as the concentration that inhibits the measured activity by half.

One data set relates to Wickerhamomyces anomalus. The data set is described as follows: Antifungal activity against Wickerhamomyces anomalus assessed as reduction in fungal growth incubated for overnight by serial dilution assay. Format: functional. A digest of the protocol: (§1)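 MIC50 determined against five fungi (C. albicans, M. hiemalis, R. glutinis, S. pombe, W. anomalus), with nystatin as positive control. Values given in µg/mL; "–" means no inhibition under test conditions.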

The test system of another data set is Rhodotorula glutinis. The data set is described as follows: Antifungal activity against Rhodotorula glutinis assessed as reduction in fungal growth incubated for overnight by serial dilution assay. The class given is functional. The method in brief:
as §1

Data set [1] deals with Schizosaccharomyces pombe. The data set is described as follows: Antifungal activity against Schizosaccharomyces pombe assessed as reduction in fungal growth incubated for overnight by serial dilution assay. Format: functional. A digest of the protocol:
as §1

The subject of another data set is Candida albicans. The data set is described as follows: Antifungal activity against Candida albicans assessed as reduction in fungal growth incubated for overnight by serial dilution assay. Format: functional. The method in brief: as §1
The test system of a further data set is Mucor hiemalis. The data set is described as follows: Antifungal activity against Mucor hiemalis assessed as reduction in fungal growth incubated for overnight by serial dilution assay. Format: functional. A digest of the protocol: as §1
In the next data set the test system is Pseudomonas aeruginosa. The data set is described as follows: Antibacterial activity against Pseudomonas aeruginosa assessed as reduction in microbial growth incubated for overnight by serial dilution assay. The class given is functional, organism-based. A digest of the protocol: (§2)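 MIC50 determined against Gram-positive and Gram-negative bacteria. Positive controls: oxytetracycline for most bacteria, ciprobay for A. baumannii, gentamycin for Ps. aeruginosa. Values given in µg/mL; "–" means no inhibition under test conditions.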

Another data set deals with KB 3-1. The data set is described as follows: (§3) Cytotoxicity against human KB-3-1 cells assessed as reduction in cell viability after 5 days by MTT assay. The class given is toxicity, cell-based. The following applies: kb 3-1. The method in brief:
(§4)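 Cytotoxicity read by MTT method against mammalian cell lines (human endocervical adenocarcinoma KB 3.1, mouse fibroblast L929), with epothilone B as positive control. IC50 reported in µM.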
(Formazan colour is commonly taken as a measure of viable cells.)

Another data set has as its system Staphylococcus aureus. The data set is described as follows: Antibacterial activity against Staphylococcus aureus assessed as reduction in microbial growth incubated for overnight by serial dilution assay. Format: functional. The method in brief:
as §2

The test system of data set [2] is Chromobacterium violaceum. The data set is described as follows: Antibacterial activity against Chromobacterium violaceum assessed as reduction in microbial growth incubated for overnight by serial dilution assay. Format: functional. The method in brief: as §2
The next data set has as its system Escherichia coli. The data set is described as follows: Antibacterial activity against Escherichia coli assessed as reduction in microbial growth incubated for overnight by serial dilution assay. The class given is functional. The method in brief:
as §2

The subject of a further data set is Bacillus subtilis. The data set is described as follows: Antibacterial activity against Bacillus subtilis assessed as reduction in microbial growth incubated for overnight by serial dilution assay. The class given is functional. The method in brief: as §2
A short description of data set [3]: Cytotoxicity against mouse L929 cells assessed as reduction in cell viability after 5 days by MTT assay. The class given is toxicity, cell-based. The method in brief:
as §4

Another data set deals with Acinetobacter baumannii. The data set is described as follows: Antibacterial activity against Acinetobacter baumannii assessed as reduction in microbial growth incubated for overnight by serial dilution assay.
Data set [4] can be described thus: as §3. The class given is toxicity, cell-based. The following applies: human, KB-3-1 cells. The method in brief: as §4

In brackets after ≈: the same amount, converted by molar mass. Activity calls are given as the source filed them. The rule behind the calls is not given here.

Take NYSTATIN: the minimal inhibitory concentration (MIC) came to 8.3 µg/mL with Wickerhamomyces anomalus; 2.1 µg/mL with Rhodotorula glutinis; 4.2 µg/mL in [1]; 16.6 µg/mL in the data set on Candida albicans; 8.3 µg/mL with Mucor hiemalis.

On to `CN1C(=O)C23SSSC4c5ccccc5O[C@]41C(=O)N2O[C@]1(C[C@H](O)[C@H](O)CC1=O)[C@H]3O` (stereo partly specified), for which the result (with Pseudomonas aeruginosa; in the data set on Staphylococcus aureus; in data set [2]; in the data set on Escherichia coli) was inactive. In addition, the IC50 result with KB 3-1 is given as “Non-Toxic”. For the same molecule, the MIC worked out at 33.3 µg/mL (≈ 66.8 µM) with Wickerhamomyces anomalus (Hansenula anomala); 66.6 µg/mL (≈ 134 µM) with Rhodotorula glutinis; 66.6 µg/mL (≈ 134 µM) in data set [1]; 66.6 µg/mL (≈ 134 µM) with Candida albicans; 66.6 µg/mL (≈ 134 µM) in the data set on Mucor hiemalis; 66.6 µg/mL with Bacillus subtilis. Also, in data set [3], the IC50 at 5 days is 50 µM.

As for `O=C(O)c1cn(C2CC2)c2cc(N3CCNCC3)c(F)cc2c1=O` [CIPROFLOXACIN], in the data set with Acinetobacter baumannii, the minimum inhibitory concentration (MIC) is 0.53 µg/mL.

Regarding `CN(C)[C@@H]1C(O)=C(C(N)=O)C(=O)[C@@]2(O)C(O)=C3C(=O)c4c(O)cccc4[C@@](C)(O)[C@H]3[C@H](O)[C@@H]12` [OXYTETRACYCLINE], the MIC stood at 0.83 µg/mL in the data set on Staphylococcus aureus, 0.83 µg/mL in data set [2], 3.3 µg/mL with Escherichia coli and 16.6 µg/mL in the data set on Bacillus subtilis.

Regarding `CN1C(=O)C23SSC4c5ccccc5O[C@]41C(=O)N2O[C@]1(C[C@H](O)C=CC1=O)[C@H]3O` (stereo partly specified), the outcome in the data set on Pseudomonas aeruginosa and with Escherichia coli was inactive. Further, the half-inhibitory concentration (IC50) at 5 days in [4] came out at 49 µM; in [3], 42 µM. Besides, the MIC with Wickerhamomyces anomalus (Hansenula anomala) amounted to 33.3 µg/mL (≈ 74.3 µM); with Rhodotorula glutinis, 33.3 µg/mL (≈ 74.3 µM); in the data set with Staphylococcus aureus, 8.3 µg/mL; in data set [1], 66.6 µg/mL (≈ 149 µM); in the data set on Candida albicans it was 66.6 µg/mL (≈ 149 µM); in data set [2] it was 16.6 µg/mL. Besides, the minimum inhibitory concentration (MIC) with Mucor hiemalis is 8 µg/mL (≈ 17.8 µM); in the data set on Bacillus subtilis it was 16.6 µg/mL.

Regarding `CSC1c2ccccc2O[C@]12C(=O)N1O[C@]3(CCC=CC3=O)[C@@H](O)C1(SC)C(=O)N2C` (stereo partly specified), the result (with Pseudomonas aeruginosa; with Wickerhamomyces anomalus; with Rhodotorula glutinis; in data set [1]; in the data set on Candida albicans; in data set [2]) was inactive. Further, the result in the data set with Mucor hiemalis and with Escherichia coli was inactive. For the same molecule, the 50% inhibitory concentration (IC50) at 5 days in data set [4] was found to be 15 µM; in data set [3], 5 µM. The MIC in the data set with Staphylococcus aureus and with Bacillus subtilis was 66.6 µg/mL in each case.

As for `C/C(=C\c1csc(C)n1)[C@@H]1C[C@@H]2O[C@@H]2CCC[C@H](C)[C@H](O)[C@@H](C)C(=O)C(C)(C)[C@H](O)CC(=O)O1`, the half-maximal inhibitory concentration (IC50) at 5 days came to 4e-05 µM in [4] and 0.00052 µM in data set [3].

As for GENTAMICIN, in the data set with Pseudomonas aeruginosa, the MIC was determined as 0.42 µg/mL.

Consider `CN1C(=O)C23SSC4c5ccccc5O[C@]41C(=O)N2O[C@]1(C[C@H](O)[C@H](O)CC1=O)[C@H]3O` (stereo partly specified), for which the result (in the data set with Pseudomonas aeruginosa; in the data set with Candida albicans; in [2]; in the data set with Escherichia coli) was inactive. The results for the concentration for half-maximal inhibition (IC50) at 5 days in data set [4] and in [3] were 54 µM and 58 µM, respectively. Further, the minimal inhibitory concentration (MIC) in the data set with Wickerhamomyces anomalus (Hansenula anomala) was determined as 66.6 µg/mL (≈ 143 µM); with Rhodotorula glutinis, 66.6 µg/mL (≈ 143 µM); with Staphylococcus aureus it was 33.3 µg/mL; in [1] it was 66.6 µg/mL (≈ 143 µM); in the data set with Mucor hiemalis, 33.3 µg/mL (≈ 71.4 µM); in the data set with Bacillus subtilis it was 33.3 µg/mL.
